ChEMBL document CHEMBL4513216, “Probing the Open Global Health Chemical Diversity Library for Multistage-Active Starting Points for Next-Generation Antimalarials” (ACS Infect Dis, 2020)

Test: Toxicity liver stage against HepG2, at 10uM
Assay type: cell-based
Parameters: test concentration 10 uM, cell line HepG2-A16-CD81EGFP
Details: human, HepG2-A16-CD81EGFP cells; read-out: INHIBITION
Procedure, shortened: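 Uninfected HepG2-A16-CD81EGFP cells, 3 × 10^3 per well, 1536-well, plated on prespotted compound at 10 μM final, parasite-free screening media added to match infected plates; puromycin 10 μM positive, DMSO 0.5% negative; run in parallel with 48 h PbLuc assay at 37 °C, 5% CO2; viability by CellTiter-Glo luminescence, normalized to controls.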

| SMILES | cytotoxicity at 10 µM |
| --- | --- |
| O=c1[nH]cc(N2CCCCCC2)c(=O)[nH]1 | 3.46% |
| O=C1COC[C@H]([C@H](O)c2ccc(NC(=O)c3cccnc3)cc2)N1 | 0.317% |
| O=C(Nc1cc(C(F)(F)F)ccc1Cl)c1ccc(N2CCOCC2)nn1 | -9.89% |
| CN(C)C(=O)CN1CCC2(CCN(S(C)(=O)=O)CC2)C1=O | 2.2% |
| CC(=O)N1CCOCC2(C1)CN(S(C)(=O)=O)CCO2 (stereo not given) | 2.84% |
| CCS(=O)(=O)N1C[C@@H](c2nnc(C)o2)C[C@H]2OCC[C@H]21 | 1.36% |
| Cn1c2c(c(=O)n1C)CN(S(=O)(=O)c1cccs1)CCC2 | 8.98% |
| Cc1ccc(C(=O)N2CCCc3c(c(=O)n(C)n3C)C2)o1 | 5.92% |
| CC(C)N1CCO[C@H]2CN(S(=O)(=O)c3ccc(C#N)cc3)C[C@H]21 | 7.55% |
| Cc1ccoc1C(=O)N1CC[C@@]2(C[C@H](NS(C)(=O)=O)CCO2)C1 | 7.43% |
| COCCC1COC2(CCN(C(=O)CC3CCCC3)CC2)C1 (stereo not given) | -2.46% |
| NC(=O)CN1CCC(c2noc3cc(F)ccc23)CC1 | 5.47% |
| CNC(=O)C1CN(C(=O)c2ccccc2)Cc2cn(C)nc21 (stereo not given) | -1.5% |
| c1cc(C2CCN(C3CCCCC3)C2)n[nH]1 (stereo not given) | 1.65% |
| Cc1ncc(-c2ccncc2)c(C2CCCN(C(=O)c3ccno3)C2)n1 (stereo not given) | 11.9% |
| Cc1ccc(CN2CCC(c3cnccn3)CC2)s1 | -0.64% |
| Cc1cccc(CN2CCC(c3nnsc3S(C)(=O)=O)CC2)c1 | 1.86% |
| CC(C)N1CCC(Cc2cncc(-c3cccc(C(=O)O)c3)n2)CC1 | -20.8% |
| Cc1cc(-c2cnn(CCNC(=O)c3cc[nH]n3)c2C2CC2)on1 | -13.6% |
| O=S(=O)(c1ccccc1)N1CCCC1c1cc[nH]n1 (stereo not given) | -6.58% |
| CC(=O)N1CCN(c2cc(C3CN(C)CCO3)nc(C)n2)CC1 (stereo not given) | 1.05% |
| COc1cc2c(nn1)CCN(Cc1ncc(C(C)(C)C)o1)C2 | -6.44% |

| SMILES | cytotoxicity at 10 µM |
| --- | --- |
| CN(CC(C)(CO)CO)C(=O)Nc1cc(F)cc(F)c1 | 0.669% |
| CNS(=O)(=O)CC(=O)N1CCC(c2cc3ccccc3[nH]2)CC1 | 3.12% |
| Cn1cc(C2CCCN2C(=O)CCCc2nc3ccccc3[nH]2)cn1 (stereo not given) | 2.35% |
| CCc1nnsc1C(=O)NC(CC(C)C)C(=O)OC (stereo not given) | 11.4% |
| COc1cc2c(cc1OC)CN(C(=O)NCC1CCCO1)CC2 (stereo not given) | -16% |
| CCSc1cc(C(=O)N(C(C)C)C2CC2)ccn1 | 6.27% |
| CC1(C)CN(C(CNS(N)(=O)=O)c2ccc(Cl)cc2)CCO1 (stereo not given) | 6.88% |
| O=S(=O)(CCN1CCN(c2ccccc2O)CC1)c1ccc(Br)cc1 | 10.7% |
| Cc1cc(N2CCN(C(=O)c3cn(C)c4ccccc34)CC2)nc(C)n1 | -1.96% |
| CC(=O)N1CCN(C(=O)NCc2ccccc2Cn2ccnc2)CC1 | 0.243% |
| CCn1nc2c(cc1=O)CN(Cc1cc(C)on1)CC2 | 0.341% |
| O=C(NCC1(N2CCOCC2)CCSC1)Nc1cn[nH]c1 (stereo not given) | 9.37% |
| CCN(CC)C(=O)CSc1ccc(C(F)(F)F)cn1 | 12.7% |
| CN1CCN(S(=O)(=O)c2ncn(C)c2Cl)CC1 | 6.84% |
| Cc1ccc(C(=O)NC2CCN(Cc3nc(CC(C)C)no3)CC2)s1 | 7.61% |
| CC(C)C(NC(=O)Nc1ccc(F)cc1)C(=O)N(C)C (stereo not given) | -10.9% |
| CCOc1cc(C)nc(N2CCN(C(C)c3nc(C)no3)CC2)n1 (stereo not given) | -1.67% |
| CCCc1nn(C2CCN(C3CC3)C2=O)c(=O)o1 (stereo not given) | -13.7% |
| Cc1nnc(CN(C)CCOc2cccc(Cl)c2)o1 | 12.8% |
| Cc1nn(C)c(C)c1CCC(=O)N1CCc2sccc2C1 | 16.3% |
| CCn1c(C)cc(C(=O)NCc2cccc(NS(C)(=O)=O)c2)c1C | -2.6% |
| CC(c1nc(C(C)(C)C)no1)N1CCC(N2CCCC2)CC1 (stereo not given) | 3.63% |

| SMILES | cytotoxicity at 10 µM |
| --- | --- |
| CN(C)CCN(Cc1ccccn1)C(=O)Nc1cccc(F)c1 | 8.94% |
| O=C1OCCN1c1cccc(CNS(=O)(=O)Cc2ccc(F)cc2)c1 | 4.77% |
| COCC1CCCN(C(=O)c2ccccc2NCc2cccnc2)C1 (stereo not given) | 8.47% |
| CC(=O)N(C)c1nc(Cn2nnnc2C(C)C)cs1 | -2.01% |
| O=C(NCCN1CCOCC1)Nc1cc(F)ccc1-n1cccn1 | -14.9% |
| Cc1cc(Cl)c(C)c(S(=O)(=O)N2CCN(Cc3ccccn3)CC2)c1Cl | -7.06% |
| O=S(=O)(CC1CCCCC1)NCc1ccc(O)nc1 | 5.27% |
| CCOc1ccccc1CSc1nnc(CC2CCS(=O)(=O)C2)n1C (stereo not given) | 10.7% |
| c1coc(-c2nnc(CN3CCCC(CN4CCCCCC4)C3)o2)c1 (stereo not given) | -10.5% |
| Cc1nc(C)n(CC2CCCN(Cc3nnc(C(C)(C)C)o3)C2)n1 (stereo not given) | -11% |
| CN1[C@H](CN2CCCC2)C[C@@H]2CN(C(=O)c3cnccn3)CC[C@@H]21 | 10.6% |
| Cc1ccc(C(=O)N2CCC3(CCCN(c4ccc(C)nn4)C3)C2)cn1 (stereo not given) | -112% |
| CS(=O)(=O)NCc1noc2c1CN(C(=O)C1CCC1)CC2 | -105% |
| CN(C)C(=O)CN1CCC2(CCCN(Cc3ccsc3)C2)C1=O (stereo not given) | -106% |
| CC(=O)NCC[C@H]1CC(C)(C)Oc2ccccc21 | -0.363% |
| CCNC(=O)[C@@H]1C[C@@H](NC(=O)c2ccc(C)s2)CN1Cc1ccccn1 | -3.73% |
| CC(=O)C1(c2ccccc2)CCN(C(=O)c2ccc3nnnn3c2)CC1 | 20.1% |
| O=C(Nc1cnc2n1CCCC2)C1CCNCC1 | 4.25% |
| COCCN1CCC(c2nc3c([nH]2)CC(C)(C)CNC3=O)CC1 | -3.13% |
| CC(C)n1cnnc1CN(C)C(=O)c1cccnc1O | 2.1% |
| COCc1noc(CN2CC(=O)N(C)c3ccccc3C2=O)n1 | -6.3% |
| CCCN1CCCC2(CCN(S(=O)(=O)c3cccnc3)C2)C1=O (stereo not given) | -2.3% |

| SMILES | cytotoxicity at 10 µM |
| --- | --- |
| CCc1nnc(CNC(=O)c2cc3c(nc2OC)CCC3)s1 | 0.156% |
| Cc1cnccc1CN(C)Cc1c[nH]nc1-c1ccc(F)cc1F | -5.93% |
| CCc1nn(C)c(Cl)c1CN1CCCC(c2cc(O)nc(C)n2)C1 (stereo not given) | -2.37% |
| CC1(C)CNC(=O)c2nc(-c3ccccc3)[nH]c2C1 | -7.28% |
| CCC(C)N(Cc1cccnc1)C(=O)c1ccc(NS(=O)(=O)CC)cc1 (stereo not given) | 7.1% |
| O=C(O)C(c1ccc(O)cc1)N1CCC(N2CCSCC2)CC1 (stereo not given) | 0.646% |
| CCN1CCN(C[C@@H]2CN(Cc3cnc(C(C)C)nc3)C[C@@H]2CO)CC1 | -6.79% |
| Cc1nc(O)cc(CN2C[C@H](NC(=O)C3CCC3)[C@@H](C3CC3)C2)n1 | 0.675% |
| N#Cc1c(SCCN2CCCCCC2)sc2c(O)cc(O)nc12 | -10.5% |
| CCC1(c2ccc(NS(=O)(=O)N(C)C)cc2)CCC(=O)NC1=O (stereo not given) | -7.19% |
| CCC(O)CN1CCN(C(=O)Cc2ccccc2Cl)CC1 (stereo not given) | -7.98% |
| CN1CCCC1CNC(=O)CCCOc1ccc(I)cc1 (stereo not given) | -14% |
| Cc1ncc2c(n1)CN(CC(=O)Nc1nncs1)CC2 | -10.8% |
| CCc1nnc2n1CCN(Cc1ccc3c(c1)OCCO3)C2 | -6.61% |
| Cc1c(C(=O)N2CCCC2c2cnn(C)c2)nnn1-c1ccccc1 (stereo not given) | -11.4% |
| O=C(c1ccc(OCC2CC2)nc1)N1CCCC(n2cncn2)C1 (stereo not given) | -3.25% |
| CC(=O)c1cccc(OCCCC(=O)NCC2CCCN2C)c1 (stereo not given) | 0.71% |
| Cc1cn2c(n1)CCC(NC(=O)c1ccc(CS(C)(=O)=O)cc1)C2 (stereo not given) | -2.19% |
| Cc1cnc(CN2CCOC(Cn3nc(C)nc3C)C2)cn1 (stereo not given) | 1.46% |
| COc1cc(C(=O)Nc2c(C)noc2C)ccc1C | -15% |
| Cc1cc(CN2CCN(C(=O)NCc3ccc(C)s3)CC2)no1 | -2.84% |
| CC(Cn1cccn1)NC(=O)N1CCN(Cc2cccs2)CC1 (stereo not given) | 2.31% |

| SMILES | cytotoxicity at 10 µM |
| --- | --- |
| COc1cc(C(=O)NC(CC(=O)O)c2cccs2)cc(Cl)c1OC (stereo not given) | 4.31% |
| CCn1ncc2c1CCCC2NCc1cccc2c1OCCO2 (stereo not given) | 1.71% |
| CC(C)c1nc2n(n1)CC(NCc1nnc(C(C)C)o1)CC2 (stereo not given) | -4.13% |
| CCOCC(O)CN1CCN(C(=O)CC(C)(C)C)CC1 (stereo not given) | -5.95% |
| CCC(CO)NCc1ccc(-c2ccc(F)c(Cl)c2)o1 (stereo not given) | 5.24% |
| O=C(CCN1CCCCC1)Nc1c2c(cc3c1CCC3)CCC2 | 4.29% |
| CCc1cc(C(F)(F)F)n2nc(C3CCCN3C3CCSCC3)cc2n1 (stereo not given) | 3.81% |
| CC1=N[C@@]2(CC[C@@H]3CN(CC(C)C)C[C@@H]32)C(=O)N1C | 3.5% |
| Cc1ccc(N2CC[C@H]3[C@@H]2CCC(=O)N3CCN2CCOCC2)nn1 | -3.18% |
| NCC(=O)N1CCCC(c2ccnc(Nc3cnccn3)n2)C1 (stereo not given) | 2.66% |
| CCS(=O)(=O)N1CCC2(CN(c3cccc(C)n3)C2)C1 | 3.5% |
| CCN1CCO[C@@H]2CN(C(=O)c3cocn3)C[C@@H]2C1 | 0.933% |
| NCC1CCCCN1C(=O)Cc1cccc(Cl)c1 (stereo not given) | -5.36% |
| Cn1cc(C[C@H]2[C@H](O)CCN2CC2CC2)cn1 | -0.516% |
| CCO[C@@H]1CO[C@@]2(CCN(Cc3ccc4c(c3)OCO4)C2)C1 | 5.53% |
| COCCN1CCO[C@@H]2CN(C(=O)Cc3ccccc3)CC[C@@H]2C1 | 4.98% |
| COc1ccc(CC(=O)N2CC[C@@H]3[C@H](CC2)N(C)CCS3(=O)=O)cc1 | -104% |
| CN1CCOCC2(CCN(Cc3ccc[nH]3)CC2)C1 | 0.442% |
| Cc1cc(CN2C[C@@H]3COC[C@]3(CN(C)C)C2)no1 | 4.81% |
| Cc1ccc(N2CC[C@@H]3[C@@H]2CCN3C(=O)c2cscn2)nn1 | 5.38% |
| Cc1ncsc1CN1CCn2c(COCC3CC3)cnc2C1C (stereo not given) | -1.82% |
| Cc1cnc(CNC(=O)[C@@]23CCO[C@@H]2CCN(C2CCCC2)C3)cn1 | -110% |
